The record followed here is ChEMBL document CHEMBL5104115, “Design, synthesis of novel triptolide-glucose conjugates targeting glucose Transporter-1 and their selective antitumor effect” (Eur J Med Chem, 2022).

Active and inactive are the calls of the source. The rule behind the calls is not given here.

Data set [1] can be described thus: Toxicity in BALB/c nude mouse xenografted with human NCI-H1975 cells assessed as decreased spermatogenic cells at 2 mg/kg administered ip, qd for 2 weeks. Conditions: in vivo, 336 h. (In general: Xenograft models place foreign cells or tissue in a host animal.)
Data set [2] relates to NCI-H1975. Nature of the data set: Antitumor activity against human NCI-H1975 cells xenografted in BALB/c nude mouse assessed as tumor growth inhibition at 1 mg/kg, ip, qd for 2 weeks relative to control. The settings on record: NCI-H1975, 336 h, read-out: TGI.
The test system of data set [3] is NCI-H460. Nature of the data set: Induction of ROS accumulation in human NCI-H460 cells measured upto 20 uM after 42 to 48 hrs by DCFH-DA staining based flow cytometric analysis. In kind it is functional, cell-based. Conditions: time 42-48 hrs. A digest of the protocol: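 NCI-H460 cells exposed 42 h or 48 h. Cells suspended in 1% BSA DPBS, loaded with DCFH-DA (0.2 µL of 10 mM stock per 200 µL) for 30 min in the dark, washed, analyzed by flow cytometry. DCF fluorescence expressed as percentage relative to untreated control from histograms, ≥3 replicates.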

Data set [4] concerns NCI-H460. Nature of the data set: Induction of apoptosis in human NCI-H460 cells assessed as late apoptotic cells at 1 uM measured after 48 hrs by Annexin V-FITC/PI staining method (reference value: 8.47%). In kind it is functional.
For data set [5], the system named is NCI-H1975 (Homo sapiens). Nature of the data set: Antineoplastic activity against human NCI-H1975 cells xenografted in BALB/c nude mouse assessed as tumor growth inhibition at 1 to 2 mg/kg, ip, qd for 2 weeks. The settings on record: dose 1-2 mg/kg.
Data set [6] can be described thus: Cytotoxicity against HUVEC transfected with OE V overexpressing Glut1assessed as decrease in cell viability incubated for 72 hrs by MTT assay. In kind it is toxicity, cell-based. Conditions: human, HUVEC cells transfected with OE V overexpressing Glut1. The method in brief:
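HUVEC kept in DMEM with 10% FBS, made to overexpress Glut-1 (OE) or carry vector (OE V) by lentiviral infection and puromycin selection for 14 days, with Western blot check. Seeded at 4000 cells/well, treated over a concentration range or DMSO for 72 h, then MTT at 570 nm. IC50 taken from at least three replicates.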

Data set [7] concerns NCI-H1975. Nature of the data set: Cytotoxicity against Glut1 knocked down human NCI-H1975 cells transfected with KDV assessed as decrease in cell viability incubated for 72 hrs by MTT assay. Type of data set: functional, cell-based. Conditions: NCI-H1975, 72 h. A digest of the protocol:
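Stable Glut-1 knockdown (KD1, KD2, vector KD V) or overexpression (OE, vector OE V) NCI-H1975 cells made by 12 h lentiviral infection, 72 h culture, then 14 days puromycin selection; Glut-1 confirmed by Western blot. Cells seeded at 4000/well overnight, dosed over a concentration range or DMSO for 72 h. MTT read at 570 nm; IC50 from ≥3 replicates.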
On the technique in general: Formazan colour is commonly taken as a measure of viable cells.

Data set [8] has as its system NCI-H1975. Nature of the data set: Antitumor activity against human NCI-H1975 cells xenografted in BALB/c nude mouse assessed as tumor growth inhibition at 2 mg/kg, ip, qd for 2 weeks relative to control. Conditions: NCI-H1975, 336 h, read-out: TGI.
Data set [9] in a line: Drug distribution in NCI-H1975 tumor bearing nude mouse model assessed as tumor to kidney ratio of triptolide metabolite at 2 mg/kg, iv by LC-MS analysis. Type of data set: ADME, organism-based. Conditions: in vivo. A digest of the protocol: (§1)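 NCI-H1975 xenograft mice, tumors about 500 mm3, 3 per group, fasted 12 h with water available. Given 2 mg/kg iv and sacrificed 1 h later. Heart, liver, lung, kidney and tumor weighed and flash-frozen. 1.0 g tissue homogenized in 2.0 mL saline, methanol-precipitated, reconstituted. Parent, triptolide succinate and triptolide measured by LC-MS; tumor/organ ratios calculated.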

Data set [10] in a line: Stability in mouse serum measured after 8 hrs by HPLC analysis. In kind it is ADME, cell-free.
Data set [11] is described as follows: Stability in human serum measured upto 72 hrs by HPLC analysis. In kind it is ADME, cell-free. A digest of the protocol:
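15 µM test agent incubated with human or mouse serum at 37 °C for 0, 0.5, 1, 8, 12, 18, 60 and 72 h. Samples stored at −80 °C, protein precipitated with 200 µL methanol, vortexed and sonicated 5 min. Intact agent and released triptolide measured by HPLC at 220 nm, in duplicate.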

The nature of data set [12]: Cytotoxicity against human HaCaT cells incubated for 72 hrs by MTT assay. Type of data set: toxicity, cell-based. A digest of the protocol: (§2)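 Cells seeded at 4000/well, incubated overnight, then exposed to a range of concentrations, or DMSO vehicle, for 72 h. MTT (5 mg/mL solution) added for 4 h and formazan dissolved in DMSO. Absorbance read at 570 nm, and IC50 derived from the curves. Tumor lines were grown in RPMI 1640; HUVEC, HaCaT and LO2 were grown in DMEM, each with 10% FBS at 37 °C and 5% CO2.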

Data set [13] in a line: Drug distribution in NCI-H1975 tumor bearing nude mouse model assessed as tumor to lung ratio of triptolide metabolite at 2 mg/kg, iv by LC-MS analysis. Type of data set: ADME, organism-based. Conditions: in vivo. A digest of the protocol:
as §1

Data set [14] concerns NCI-H460. Nature of the data set: Induction of apoptosis in human NCI-H460 cells assessed as late apoptotic cells at 50 uM measured after 48 hrs by Annexin V-FITC/PI staining method (reference value: 8.47%). In kind it is functional.
Data set [15] concerns HCT-116. Nature of the data set: Cytotoxicity against human HCT-116 cells incubated for 72 hrs by MTT assay. Type of data set: functional, cell-based. The settings on record: HCT-116, 72 h. The method in brief: as §2
Data set [16] has as its system NCI-H460. Nature of the data set: Induction of apoptosis in human NCI-H460 cells assessed as early apoptotic cells at 50 uM measured after 48 hrs by Annexin V-FITC/PI staining method (reference value: 3.26%). In kind it is functional.
Data set [17] in a line: Drug distribution in NCI-H1975 tumor bearing nude mouse model assessed as tumor to heart ratio of triptolide metabolite at 2 mg/kg, iv by LC-MS analysis. Type of data set: ADME, organism-based. The settings on record: in vivo. A digest of the protocol:
as §1

A short description of data set [18]: Toxicity in BALB/c nude mouse xenografted with human NCI-H1975 cells assessed as morphological changes in testis at 1 mg/kg administered ip, qd for 2 weeks. Conditions: in vivo, 336 h.
The nature of data set [19]: MRT (0 to 3 hrs) in NCI-H1975 tumor bearing nude mouse model serum at 1 mg/kg, iv. In kind it is ADME, organism-based.
The subject of data set [20] is NCI-H460. Nature of the data set: Induction of apoptosis in human NCI-H460 cells assessed as viable cells at 20 uM measured after 48 hrs by Annexin V-FITC/PI staining method (reference value: 86.7%). The settings on record: read-out: Activity. Type of data set: functional.
Data set [21] has as its system NCI-H460. Nature of the data set: Induction of apoptosis in human NCI-H460 cells assessed as necrotic cells at 50 uM measured after 48 hrs by Annexin V-FITC/PI staining method (reference value: 1.62%). Type of data set: functional.
Data set [22] in a line: Toxicity in BALB/c nude mouse xenografted with human NCI-H1975 cells assessed as morphological change in kidney at 1 to 2 mg/kg administered ip, qd for 2 weeks. The settings on record: in vivo, 336 h.
Data set [23] in a line: Toxicity in BALB/c nude mouse xenografted with human NCI-H1975 cells assessed as morphological change in heart at 1 to 2 mg/kg administered ip, qd for 2 weeks. The settings on record: in vivo, 336 h.
The nature of data set [24]: Toxicity in BALB/c nude mouse xenografted with human NCI-H1975 cells assessed as diarrhea at 1 to 2 mg/kg administered ip, qd for 2 weeks. The settings on record: in vivo, 336 h.

A word on the IC50: it is the concentration that gives 50% inhibition. For orientation: MRT last means a mean duration of stay, worked out from the concentration-time curve.

Turning to `CC(C)[C@]12O[C@H]1[C@@H]1O[C@]13[C@]1(O[C@H]1C[C@H]1C4=C(CC[C@@]13C)C(=O)OC4)[C@@H]2OC(=O)CCC(=O)O[C@H]1C(O)O[C@H](CO)[C@@H](O)[C@@H]1O` (some centres undefined), the Activity entry in data set [1] was “Toxic”; in data set [4] it was 7.68%; in data set [14], 21.4%; in data set [16], 50.2%; in [18], “Non-Toxic”; in data set [21], 5.77%. Also, the Activity entry in data set [22], in [23] and in [24] was “Non-Toxic” throughout. In addition, in data set [2], the inhibition in vivo at 1 mg/kg amounted to 75.4%. For the same compound, the result in [3] and in [5] was Active. The IC50 at 72 h turned out to be 9.22 µM in [6] and 6.54 µM in data set [12]. The figures for the IC50 in data set [7] and in [15] were 2.87 µM and 1.95 µM, respectively. Further, the inhibition in vivo at 2 mg/kg in data set [8] turned out to be 90.4%. The results for the Ratio in [9], in data set [13] and in data set [17] were 18.8, 15.5 and 7.3, respectively. Moreover, the Stability result in [10] and in data set [11] was “Stable” in each case. Further, the MRT last in data set [19] was 33.6 min. Besides, the viability at 20 µM in data set [20] amounted to 32.6%.
